This is a sample that favours compounds with a hit; in the whole collection about 0.91% have one here.
Lipid droplet = inhibitors of hepatocyte lipid droplet formation, primary screen, imaging, high-throughput imaging, BODIPY stain; AML12 mouse hepatocytes, oleate lipid droplets; inhibition, % at 6.5 µM; 240,000 compounds, 0.4% hits;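 active = lipid droplet intensity inhibited by at least 50%, with more than 500 cells counted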
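System: AML12 hepatocytes (mouse). Probe or stimulus: oleic acid at 100 µM to induce lipid droplet formation. Times: overnight treatment with compound plus oleate. Detection: Image-based BODIPY and DAPI two-channel analysis. Evaluation: percent inhibition of filter-corrected integrated lipid droplet intensity per well.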
L929 necroptosis = inhibitors of zVAD-triggered necroptosis, primary screen, L929 cells; L929 zVAD necroptosis rescue, ATP luminescence, 24 h; with zVAD 60 µM; viability rescue, % at 10 µM; 220,000 compounds, 0.38% hits;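 active = activation, scaled between plate controls, above about 75%, limit read from the data; inactive = activation under that limit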;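 also: 0% = zVAD with DMSO and 100% = DMSO alone without zVAD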
Pf gametocyte = late stage P. falciparum gametocyte viability inhibitors, primary screen, ATP luminescence, HTS; P. falciparum stage V gametocytes, 24 h; inhibition, % at 10.9 µM; 150,000 compounds, 0.065% hits;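 active = inhibition above the mean plus 3 SD of compounds within the control limits, set per campaign, cut at about 38% in these data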;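 also: 0% = DMSO wells and 100% = medium only without gametocytes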
TNF necrop inh = inhibitors of TNF-alpha triggered necroptosis, primary screen, cell-based, Jurkat FADD-/-, single concentration. Jurkat FADD-/- TNF necroptosis rescue, ATP luminescence, 24 h; 0 = TNF only, 100 = no-TNF cells. 220,000 compounds, 0.068% hits. activation (protection from cell death), % at 10 µM;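 active = activation, meaning protection from cell death, of at least 50% relative to plate controls; inactive = activation below 50%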;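 also: necroptosis triggered by 40 ng/mL TNF-alpha added together with compound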
Arbovirus anti = antivirals against arbovirus infection, primary screen, cell-based, full library, 10K replicate subset; 200,000 compounds, 0.37% hits; arbovirus infection cell-based antiviral screen; inhibition, % at 10 µM; AID 1251, 2008; in the data active = inhibition above about 30%
Hep lipid conf = hepatocyte lipid droplet accumulation inhibitors, confirmation, imaging, AML12 mouse hepatocytes, single concentration, high-content | BODIPY lipid droplet imaging; droplets induced with 100 µM oleic acid | 870 compounds, 65% hits | shares compounds with Lipid droplet | inhibition, % at 5.2 µM;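 active = inhibition of lipid droplet metric at least 50%, with more than 300 cells in each of four replicates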;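 also: plate controls were DMSO with oleic acid for no effect and 5 µM Triacsin-C for full effect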
AML12 tox img = AML12 hepatocyte cytotoxicity, counter-screen for hepatic lipid droplet formation project, imaging, DAPI nuclear morphology imaging; shares compounds with Lipid droplet; AML12 mouse hepatocytes; hits give high values; cells fed 100 µM oleate overnight; z-score at 5 µM; 870 compounds, 3% hits; in the data active = z-score above about 6.3;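 also: compound exposure lasted overnight at 37 °C before fixation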
AML12 tox ATP = AML12 hepatocyte cytotoxicity, confirmation, cytotoxicity control for hepatic lipid droplet formation project, cell-based, single concentration. AID 463219, 2010. 530 tested, under 10 active. AML12 mouse hepatocyte viability, ATP luminescence; cells loaded with 100 µM oleic acid. shares compounds with Lipid droplet. cytotoxicity, % at 50 µM;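 active = cytotoxicity above 50% in each of four replicates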;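 also: compound exposure lasted overnight at 37 °C before the ATP read; 0% = DMSO-treated cells and 100% = wells with no cells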
Starred values were filed as active, the others as inactive; ? = inconclusive; / = no result shown.

SMILES	Lipid droplet	L929 necroptosis	Pf gametocyte	TNF necrop inh	Arbovirus anti	Hep lipid conf	AML12 tox img	AML12 tox ATP
N=c1c(C(=O)NCCN2CCOCC2)cc2c(=O)n3ccccc3nc2n1CCCN1CCOCC1	52*	/	/	/	/	16	-0.46	/
COc1cccc(/C(C)=N/NC(=O)Cc2c(C)[nH][nH]c2=O)c1	63*	0	-15	-1	4	26	0.32	/
Cc1ccc(C(=O)Nc2cccc(C(F)(F)F)c2)cc1NC(=O)c1ccno1	-4	74	20	-1	/	/	/	/
O=[N+]([O-])c1ccccc1/C=C/C=N/Nc1ccc(S(=O)(=O)Nc2ccc(Cl)cc2)cc1[N+](=O)[O-]	60*	0	/	-1	6	69	-0.46	10
O=C1c2ccccc2C2=Nc3ccccc3SC(c3ccc(Cl)cc3)C12 (configuration not stated)	49	1	17	4	-25	/	/	/
COc1cc2ncnc(NCc3ccccc3)c2cc1OC	?	1	-17	-4	2	/	/	/
CCOC(=O)c1c(C)[nH]c(N=Nc2ccccc2Cl)c1C	65*	0	-26	1	/	105*	0.39	5
O=C(O)c1ccc(CSc2nnc(-c3ccc(Cl)cc3)o2)cc1	1	/	-6	/	/	/	/	/
O=C(Nc1ccc(N2CCN(C(=O)c3ccco3)CC2)cc1)c1ccco1	1	2	6	3	-11	/	/	/
C/C(=N\Nc1ccc(S(=O)(=O)Nc2ccccc2)cc1[N+](=O)[O-])c1ccc(N2CCOCC2)cc1	51*	42	2	-1	-13	72*	-0.2	22
COc1cc(NC(=O)c2ccco2)c(OC)cc1NC(=O)Nc1ccccc1Cl	82*	0	-30	1	-6	114*	0.93	10
Cc1cc(C)cc(NC(=O)N2CCC(C(=O)c3ccc(F)cc3)CC2)c1	67*	0	-4	3	-6	96*	0.074	13
CCC1CN(C(=O)N2CCC(C(=O)NCCc3ccccc3)CC2)c2ccccc2O1 (configuration not stated)	-8	/	/	/	/	/	/	/
Cc1cc(NC(=O)c2cc3ccccc3o2)cc(C)c1OCC(=O)N1CCOCC1	91*	22	/	0	-10	107*	-0.82	34
CCOC(=O)[C@@H]1[C@H]2COc3ccccc3[C@H]2N2C(=O)N(c3cccc(F)c3)C(=O)[C@]12C	-10	/	8	/	/	/	/	/
COc1cccc(NC(=O)CSc2nc3ccccc3nc2N2CCCC2)c1	58*	/	/	/	/	99*	-0.71	8
CC(C(=O)OCC(=O)c1ccc(Br)cc1)N1C(=O)C2C3C=CC(C3)C2C1=O (configuration not stated)	7	/	/	/	/	/	/	/
COc1ccc(C)cc1NC(=O)CCC(=O)Nc1ccc2nc(N3CCN(C)CC3)cc(C)c2c1	105*	0	/	5	-9	104*	0.15	-5
CN(C)c1cccc(C(=O)NCC(c2ccco2)N(C)C)c1 (configuration not stated)	-2	/	/	/	/	/	/	/
O=C(c1ccco1)N(c1ccccn1)c1ccccn1	2	0	5	0	-1	/	/	/
CCOc1ccc(NC(=O)CN(C)C(=O)c2ccc(C)c(S(=O)(=O)N3CCCCC3)c2)cc1OCC	63*	/	/	/	/	63*	0.13	14
Clc1ccc(N2CCN(/N=C/c3cccnc3)CC2)cc1	-1	/	/	/	/	/	/	/
Cc1c(Cl)cccc1NC(=O)COC(=O)c1c2c(nc3ccccc13)CCN(Cc1ccccc1)C2	-13	0	-13	0	26	/	/	/
CC(C)c1ccccc1NC(=O)COC(=O)c1c2c(nc3ccccc13)CCN(Cc1ccccc1)C2	54*	0	-7	1	8	56	-0.0035	16

Assay outcomes: PubChem BioAssay, several laboratories
